Results on eight compounds are retold here after ChEMBL document CHEMBL5321262, “Antiviral Activity of Cannabidiolic Acid and Its Methyl Ester against SARS-CoV-2” (J Nat Prod, 2023).

The test system of series [1] is SARS-CoV-2. Description: Antiviral activity against SARS-CoV-2 Italian strain PV10734 infected in African green monkey Vero E6 cells assessed as reduction in virus-induced cytopathic effect preincubated with virus for 1 hr followed by infection with cells and measured after 72 hrs by microscopic analysis. Format: functional, organism-based. To be noted: Severe acute respiratory syndrome coronavirus 2, time 73.0 hrs.

Series [2] can be described thus: Cytotoxicity against African green monkey Vero E6 cells measured after 72 hrs by LDH assay. To be noted: chlorocebus sabaeus. Format: toxicity, cell-based, Vero C1008. An outline of the steps:
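Vero E6 seeded at 2 × 10^4 cells/well and held overnight at 37 °C, 5% CO2. Compounds added at final 2.3–300.0 µM (8 two-fold steps) with DMSO fixed at 0.5% v/v. After 72 h, LDH-WST read-out at 490 nm, with % cytotoxicity taken against DMSO control. CC50 from nonlinear dose–response regression.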

Series [3] is described as follows: Stability of compound in cell culture media at 37.5 uM measured upto 30 mins by UHPLC-HRMS analysis. The format is physicochemical. As to conditions: 0.5 h.
Series [4] relates to SARS-CoV-2. The series is described as follows: Antiviral activity against SARS-CoV-2 Italian strain PV10734 infected in African green monkey Vero E6 cells assessed as reduction in viral replication at 37.5 uM measured at 72 hrs post-infection by qRT-PCR analysis. The format is functional, organism-based. As to conditions: Severe acute respiratory syndrome coronavirus 2.
The test system of series [5] is SARS-CoV-2. Description: Antiviral activity against SARS-CoV-2 Italian strain PV10734 infected in African green monkey Vero E6 cells assessed as inhibition of virus titers of progeny virus in supernatant at 37.5 uM measured after 72 hrs by CPE assay relative to control. Format: functional. As to conditions: Severe acute respiratory syndrome coronavirus 2, PV10734, Vero C1008.

The nature of series [6]: Stability of compound in African green monkey Vero E6 cell lysates assessed as decarboxylation at 37.5 uM measured upto 30 mins by UHPLC-HRMS analysis. The format is ADME, subcellular. As to conditions: chlorocebus sabaeus, vero c1008, 0.5 h.
Series [7] has as its system SARS-CoV-2. The series is described as follows: Antiviral activity against SARS-CoV-2 Italian strain PV10734 infected in African green monkey Vero E6 cells assessed as reduction in virus-induced cytopathic effect at 37.5 uM preincubated with virus for 1 hr followed by infection with cells and measured after 72 hrs by microscopic analysis. The format is functional, organism-based. As to conditions: Severe acute respiratory syndrome coronavirus 2, time 73.0 hrs.

The test system of series [8] is SARS-CoV-2. Description: Antiviral activity against SARS-CoV-2 Italian strain PV10734 infected in African green monkey Vero E6 cells assessed as reduction in virus titers of progeny virus in supernatant measured after 72 hrs by CPE assay. To be noted: Severe acute respiratory syndrome coronavirus 2, PV10734, Vero C1008, 72 h. Format: functional, organism-based.
In series [9] the test system is SARS-CoV-2. The series is described as follows: Antiviral activity against SARS-CoV-2 Italian strain PV10734 infected in African green monkey Vero E6 cells assessed as inhibition of virus titers of progeny virus in supernatant at 75 uM measured after 72 hrs by CPE assay relative to control. The format is functional. As to conditions: Severe acute respiratory syndrome coronavirus 2, PV10734, Vero C1008.

The test system of series [10] is SARS-CoV-2. The series is described as follows: Antiviral activity against SARS-CoV-2 Italian strain PV10734 infected in African green monkey Vero E6 cells assessed as reduction in viral replication at 75 uM measured at 72 hrs post-infection by qRT-PCR analysis. Format: functional, organism-based. As to conditions: Severe acute respiratory syndrome coronavirus 2. (In general: Quantitative PCR measures a nucleic acid by following its amplification.)

Series [11] concerns SARS-CoV-2. The series is described as follows: Antiviral activity against SARS-CoV-2 Italian strain PV10734 infected in African green monkey Vero E6 cells assessed as reduction in virus-induced cytopathic effect at 75 uM preincubated with virus for 1 hr followed by infection with cells and measured after 72 hrs by microscopic analysis. The format is functional, organism-based. To be noted: Severe acute respiratory syndrome coronavirus 2, time 73.0 hrs. Background: Cytopathic effects are the visible damage that an infection or toxin causes in cultured cells.

A short description of series [12]: Stability of compound in African green monkey Vero E6 cell lysates assessed as decarboxylation at 75 uM measured upto 30 mins by UHPLC-HRMS analysis. Format: ADME, subcellular. To be noted: chlorocebus sabaeus, vero c1008, 0.5 h.

Each structure is given as a SMILES string. Activity calls are given as the source filed them. The calls are words filed in the database; no cut-off is given here.

`CCCc1cc(O)c(C/C=C(\C)CCC=C(C)C)c(O)c1`: in the series on SARS-CoV-2 [1], the result was inactive. Moreover, the cytotoxic concentration (CC50) at 72 h in series [2] came to 58.1 µM.
Consider `C=C(C)[C@@H]1CCC(C)=C[C@H]1c1c(O)cc(CCCCC)c(C(=O)OC)c1O`, for which the Stability entry in series [3] and in series [6] was “Stable” throughout. Further, the outcome with SARS-CoV-2 [4] and in the series with SARS-CoV-2 [7] was Active. The inhibition at 37.5 µM in the series on SARS-CoV-2 [5] is above 90%. Further, the half-inhibitory concentration (IC50) with SARS-CoV-2 [8] stood at 18.4 µM. This compound registered a CC50 at 72 h in series [2] of 52.4 µM.
For the compound `CCCCCc1cc(O)c2c(c1)OC(C)(CCC=C(C)C)C=C2` (stereo not given) [CANNABICHROMENE], the result in the series with SARS-CoV-2 [1] was inactive. Further, half-maximal cytotoxicity in series [2] (CC50 at 72 h) was put at 59.3 µM.
Regarding `C=C(C)[C@@H]1CCC(C)=C[C@H]1c1c(O)cc(CCCCC)c(C(=O)O)c1O` [CANNABIDIOLIC ACID], in the series with SARS-CoV-2 [9], the inhibition at 75 µM is above 90%. The result in the series with SARS-CoV-2 [10] and in the series with SARS-CoV-2 [11] was Active. Also, the IC50 with SARS-CoV-2 [8] turned out to be 42.7 µM. Also, in [12], the Stability entry is recorded as “Unstable”. In [2], this compound came in with a CC50 at 72 h of 119 µM.
Consider `C=C(C)[C@@H]1CCC(C)=C[C@H]1c1c(O)cc(CCCCC)cc1O` [CANNABIDIOL], for which the outcome in the series with SARS-CoV-2 [1] was inactive. In [2], this compound showed a half-maximal cytotoxic concentration (CC50) at 72 h of 28.9 µM.
The matching figures for `C=C(C)[C@@H]1CCC(C)=C[C@H]1c1c(O)cc(CCC)cc1O` [CANNABIDIVARIN]: “inactive” and 26 µM.
As to `CCCCCc1cc(O)c(C/C=C(\C)CCC=C(C)C)c(O)c1C(=O)O` [CANNABIGEROLIC ACID], the result with SARS-CoV-2 [1] was inactive. For the same compound, it took 43.9 µM to reach half-maximal cytotoxicity in series [2] (CC50 at 72 h).
The matching figures for `CCCCCc1cc(O)c(C/C=C(\C)CCC=C(C)C)c(O)c1` [CANNABIGEROL]: “inactive” and 58 µM.

What is called CC50 is the concentration at which the toxic effect on the cells reaches its halfway point. A word on the inhibition: it is the percentage by which the read-out fell short of the control. As usually defined, the IC50 is the concentration at which inhibition is half-maximal.
